ChEMBL document CHEMBL4196177, “Synthesis, Evaluation, and Structure-Activity Relationship Study of Lanosterol Derivatives To Reverse Mutant-Crystallin-Induced Protein Aggregation” (J Med Chem, 2018)
Substitutions are numbered along the chain they refer to. Activity calls are given as the source filed them. The calls are words filed in the database; no cut-off is given here.

Assays:
[1] = test system: T1, Beta-crystallin B2 (Homo sapiens), P43320 [V187E]; assay: Inhibition of beta-crystallin B2 V187E mutant (unknown origin)-induced cytotoxicity in human HeLa cells assessed as increase in cell viability at 0.04 to 4 uM incubated for 12 hrs by CCK8 assay; format: cell-based
T1 sequence (whole entry): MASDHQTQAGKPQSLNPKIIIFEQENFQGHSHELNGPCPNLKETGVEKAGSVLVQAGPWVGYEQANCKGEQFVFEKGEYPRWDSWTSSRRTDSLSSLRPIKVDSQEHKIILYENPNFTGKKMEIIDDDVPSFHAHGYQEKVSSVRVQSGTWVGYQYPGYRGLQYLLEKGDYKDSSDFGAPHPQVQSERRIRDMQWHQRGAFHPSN

HeLa = assay: Increase in cell viability of human HeLa cells transfected with peGFP-N1 at 0.04 to 4 uM incubated for 12 hrs by CCK8 assay; format: functional, cell-based
[2] = test system: T2, Alpha-crystallin A chain (Homo sapiens), P02489 [Y118D]; assay: Inhibition of alpha-crystallin A Y118D mutant (unknown origin)-induced cytotoxicity in human HeLa cells assessed as increase in cell viability at 0.04 to 4 uM incubated for 12 hrs by CCK8 assay; format: cell-based
T2 sequence (whole entry): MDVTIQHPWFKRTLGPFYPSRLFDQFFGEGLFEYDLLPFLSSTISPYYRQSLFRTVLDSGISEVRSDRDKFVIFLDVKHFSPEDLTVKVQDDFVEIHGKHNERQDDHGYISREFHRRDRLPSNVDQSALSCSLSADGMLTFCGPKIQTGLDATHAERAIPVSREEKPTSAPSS

[3] = test system: T3, Alpha-crystallin B chain (Homo sapiens), P02511 [R120G]; assay: Inhibition of alpha-crystallin B R120G mutant (unknown origin)-induced cytotoxicity in human HeLa cells assessed as increase in cell viability at 0.04 to 4 uM incubated for 12 hrs by CCK8 assay; format: cell-based
T3 sequence (whole entry): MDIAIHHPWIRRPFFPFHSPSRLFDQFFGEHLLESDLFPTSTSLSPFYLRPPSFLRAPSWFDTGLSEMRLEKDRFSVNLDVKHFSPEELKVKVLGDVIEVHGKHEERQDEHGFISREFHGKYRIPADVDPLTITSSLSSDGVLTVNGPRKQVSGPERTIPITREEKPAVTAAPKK

[4] = test system: T4, Gamma-crystallin D (Homo sapiens), P07320 [W43R]; assay: Inhibition of gamma-crystallin D W43R mutant (unknown origin)-induced cytotoxicity in human HLE-B3 cells assessed as increase in cell viability at 0.04 to 4 uM incubated for 12 hrs by CCK8 assay; format: cell-based
T4 sequence (whole entry): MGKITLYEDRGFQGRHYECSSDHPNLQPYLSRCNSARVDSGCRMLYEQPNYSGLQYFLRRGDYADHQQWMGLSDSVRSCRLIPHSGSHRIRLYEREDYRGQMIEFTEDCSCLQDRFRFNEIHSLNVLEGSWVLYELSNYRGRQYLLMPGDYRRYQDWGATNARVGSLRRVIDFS

[5] = test system: T4, Gamma-crystallin D (Homo sapiens), P07320 [W43R]; assay: Induction of redissolving of aggregated gamma-crystallin D W43R mutant (unknown origin) at 200 uM incubated for 24 hrs by ThT-fluorescence based assay
Summary of the method: (§1)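 Purified mutant crystallin proteins, pre-formed into amyloid-like fibrils, were treated with compounds delivered in liposomes, with a liposome-only vehicle control. Redissolution was read as thioflavin T (ThT) fluorescence, n = 3.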

[6] = test system: T5, Beta-crystallin B2 (Homo sapiens), P43320 [R188H]; assay: Induction of redissolving of aggregated beta-crystallin B2 R188H mutant (unknown origin) at 200 uM incubated for 24 hrs by ThT-fluorescence based assay; summary of the method: as §1
T5 sequence (whole entry): T1 sequence (whole entry) with E187V, R188H

[7] = test system: T6, Gamma-crystallin C (Homo sapiens), P07315 [G129C]; assay: Inhibition of gamma-crystallin C G129C mutant (unknown origin)-induced cytotoxicity in human HLE-B3 cells assessed as increase in cell viability at 0.04 to 4 uM incubated for 12 hrs by CCK8 assay; format: cell-based
T6 sequence (whole entry): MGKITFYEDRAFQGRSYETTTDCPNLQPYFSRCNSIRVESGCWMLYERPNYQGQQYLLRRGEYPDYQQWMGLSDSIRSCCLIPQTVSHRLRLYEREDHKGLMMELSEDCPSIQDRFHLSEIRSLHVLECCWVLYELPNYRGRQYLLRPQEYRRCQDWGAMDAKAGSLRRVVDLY

[8] = test system: T4, Gamma-crystallin D (Homo sapiens), P07320 [W43R]; assay: Induction of redissolving of aggregated gamma-crystallin D W43R mutant (unknown origin) at 200 uM incubated for 24 hrs by transmission-electron-microscopy
Summary of the method: (§2)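 Pre-formed amyloid-like fibrils of mutant crystallin proteins were treated with compounds in liposomes or with a liposome vehicle. Fibrillar structures were then examined by negative-stain transmission electron microscopy.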

[9] = test system: T1, Beta-crystallin B2 (Homo sapiens), P43320 [V187E]; assay: Inhibition of beta-crystallin B2 V187E mutant (unknown origin)-induced cytotoxicity in human HLE-B3 cells assessed as increase in cell viability at 0.04 to 4 uM incubated for 12 hrs by CCK8 assay; format: cell-based
[10] = test system: T2, Alpha-crystallin A chain (Homo sapiens), P02489 [Y118D]; assay: Inhibition of alpha-crystallin A Y118D mutant (unknown origin)-induced cytotoxicity in human HLE-B3 cells assessed as increase in cell viability at 0.04 to 4 uM incubated for 12 hrs by CCK8 assay; format: cell-based
Homo sapiens = species on record: Homo sapiens; assay: Increase in cell viability of human HLE-B3 cells transfected with peGFP-N1 at 0.04 to 4 uM incubated for 12 hrs by CCK8 assay; format: functional
[11] = test system: T6, Gamma-crystallin C (Homo sapiens), P07315 [G129C]; assay: Inhibition of gamma-crystallin C G129C mutant (unknown origin)-induced cytotoxicity in human HeLa cells assessed as increase in cell viability at 0.04 to 4 uM incubated for 12 hrs by CCK8 assay; format: cell-based
[12] = test system: T6, Gamma-crystallin C (Homo sapiens), P07315 [G129C]; assay: Induction of redissolving of aggregated gamma-crystallin C G129C mutant (unknown origin) at 200 uM incubated for 24 hrs by transmission-electron-microscopy; summary of the method: as §2
[13] = test system: T3, Alpha-crystallin B chain (Homo sapiens), P02511 [R120G]; assay: Inhibition of alpha-crystallin B R120G mutant (unknown origin)-induced cytotoxicity in human HLE-B3 cells assessed as increase in cell viability at 0.04 to 4 uM incubated for 12 hrs by CCK8 assay; format: cell-based
[14] = test system: T4, Gamma-crystallin D (Homo sapiens), P07320 [W43R]; assay: Inhibition of gamma-crystallin D W43R mutant (unknown origin)-induced cytotoxicity in human HeLa cells assessed as increase in cell viability at 0.04 to 4 uM incubated for 12 hrs by CCK8 assay; format: cell-based
[15] = test system: T2, Alpha-crystallin A chain (Homo sapiens), P02489 [Y118D]; assay: Induction of redissolving of aggregated alpha-crystallin A Y118D mutant (unknown origin) at 200 uM incubated for 24 hrs by ThT-fluorescence based assay; summary of the method: as §1

Compound | inhibition [1] | Activity (HeLa) | inhibition [2] | inhibition [3] | inhibition [4] | Activity [5] | Activity [6] | inhibition [7] | Activity [8] | inhibition [9] | inhibition [10] | Activity (Homo sapiens) | inhibition [11] | Activity [12] | inhibition [13] | inhibition [14] | Activity [15]
C[C@H](CCCC(C)(C)O)[C@H]1CC[C@@]2(C)C3=C(CC[C@]12C)[C@@]1(C)CC[C@H](O)C(C)(C)[C@@H]1CC3 | Active | Active | Active | Active | Active | Active | Active | Active | Active | Active | Active | Active | Active | Active | Active | Active | Active
C[C@H](CCCC(C)(C)O)[C@H]1CC[C@@]2(C)C3=C(CC[C@]12C)[C@@]1(C)C[C@@H](F)[C@@H](O)C(C)(C)[C@@H]1CC3 | Active | Active | Active | Active | Active | – | – | Active | – | Active | Active | Active | Active | – | Active | Active | –
C[C@H](CCCC(C)(C)O)[C@H]1CC[C@@]2(C)C3=CC[C@H]4C(C)(C)[C@@H](O)CC[C@]4(C)C3=CC[C@]12C | Active | Active | Active | Active | Active | – | – | Active | – | Active | Active | Active | Active | – | Active | Active | –
C[C@H](CCCC(C)(C)O)[C@H]1CC[C@@]2(C)C3=C(CC[C@]12C)[C@@]1(C)CCC(=O)C(C)(C)[C@@H]1CC3 | Active | Active | Active | Active | Active | – | – | Active | – | Active | Active | Active | Active | – | Active | Active | –
C[C@H](CCCC(C)(C)O)[C@H]1CC[C@@]2(C)[C@@]34CC[C@H]5C(C)(C)/C(=N/O)CC[C@]5(C)[C@]3(CC[C@]12C)O4 | – | – | – | – | – | inactive | inactive | – | inactive | – | – | – | – | inactive | – | – | inactive
C[C@H](CCCC(C)(C)O)[C@H]1CC[C@@]2(C)C3=C(CC[C@]12C)[C@@]1(C)C[C@@H](F)[C@H](O)C(C)(C)[C@@H]1CC3 | Active | Active | Active | Active | Active | – | – | Active | – | Active | Active | Active | Active | – | Active | Active | –
